Blank lines part the entries; values can stand above or below the compound they belong to.
Columns and labels:
[1] = molecular target: TRPM3α1 Δ6b (Mus musculus, UniProt J9SQF3, DEL1071-1076); test: Whole-cell patch clamp, deletion mutant TRPM3α1 Δ6b; format: cell-based; conditions: for block of clotrimazole-activated currents: Clt 10 μM, isosakuranetin 5 μM, diclofenac 100 μM, primidone 25 μM
[2] = molecular target: TRPM3α2 (Mus musculus, UniProt J9SQF3); test: Whole-cell patch clamp, HEK293T cells expressing TRPM3α2; format: cell-based, murine; conditions: for block of CIM0216-induced currents: isosakuranetin 5 μM, diclofenac 100 μM, primidone 25 μM
[3] = molecular target: TRPM3α2_D1064_A_P1065 (TRPM3α2 +1) (Mus musculus, UniProt J9SQF3, INS1087A); test: Whole-cell patch clamp, insertion mutant TRPM3α2 +1; format: cell-based; conditions: for block of clotrimazole-evoked currents / block of pregnenolone sulphate-induced currents: isosakuranetin 5 μM, diclofenac 100 μM, primidone 25 μM
[4] = molecular target: T1, TRPM3α1 (Mus musculus, UniProt J9SQF3); test: Whole-cell patch clamp, HEK293T cells expressing TRPM3α1; format: cell-based; conditions: for block of CIM0216-induced currents: CIM0216 1 μM, isosakuranetin 5 μM; for block of CIM0216-induced currents / block of clotrimazole-induced currents: diclofenac 100 μM, primidone 25 μM; for block of CIM0216-induced currents / block of clotrimazole-induced currents / whole-cell current increase: ±80 mV; for block of clotrimazole-induced currents: Clt 10 μM; for whole-cell current increase: Nif 50 μM
[5] = test system: TRPM3α1 Δ3d; test: Whole-cell patch clamp, deletion mutant TRPM3α1 Δ3d; format: cell-based, mouse; conditions: for block of clotrimazole-activated currents: isosakuranetin 5 μM, diclofenac 100 μM, primidone 25 μM
[6] = molecular target: T1, TRPM3α1; test: Calcium microfluorimetry, HEK293T cells transiently transfected with TRPM3α1; format: cell-based; conditions: for intracellular calcium response: PS 40 μM, Nif 50 μM, Clt 10 μM, CIM0216 1 μM, Fura-2; for calcium signal at high agonist concentrations: PS 50, 100 and 200 μM, Nif 100 and 200 μM
[7] = test system: short pore loop TRPM3α variants (α2–α6); format: cell-based, mouse; conditions: PS 40 μM, Nif 50 μM; all isoforms α2–α6
In short: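 HEK293T cells transiently transfected 48 h before imaging were loaded with Fura-2 AM for 20 min at 37°C. Ratios at 340/380 nm excitation were converted to absolute calcium by Grynkiewicz calibration. Response was taken as maximum minus basal during the stimulus. Only cells responding to a final ionomycin challenge were counted. At least three independent coverslips were used.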

[8] = test system: TRPM3α1 Δ3b; test: Whole-cell patch clamp, deletion mutant TRPM3α1 Δ3b; format: cell-based, mouse; conditions: n=5
[9] = test system: TRPM3α1 Δ3a; test: Whole-cell patch clamp, deletion mutant TRPM3α1 Δ3a; format: cell-based, mouse; conditions: n=5
[10] = test system: TRPM3α1 Δ3c; test: Whole-cell patch clamp, deletion mutant TRPM3α1 Δ3c; format: cell-based, mouse; conditions: n=5
[11] = molecular target: TRPM3α2 +5 (Mus musculus, UniProt J9SQF3, INS1087AAAAA); test: Whole-cell patch clamp, insertion mutant TRPM3α2 +5; format: cell-based; conditions: PS 40 μM, n=4
[12] = molecular target: TRPM3α1 A1077P (α1 A‐P) (Mus musculus, UniProt J9SQF3, A1077P); test: Whole-cell patch clamp, mutant TRPM3α1 A1077P; format: cell-based; conditions: PS 40 μM, n=6
[13] = molecular target: TRPM3α1 Δ12 (Mus musculus, UniProt J9SQF3, DEL1065-1076); test: Whole-cell patch clamp, deletion mutant TRPM3α1 Δ12; format: cell-based; conditions: PS 40 μM, n=6
[14] = molecular target: TRPM3α2 D1064_AA_P1065 (TRPM3α2 +2) (Mus musculus, UniProt J9SQF3, INS1087AA); test: Whole-cell patch clamp, insertion mutant TRPM3α2 +2; format: cell-based; conditions: PS 40 μM, n=4
[15] = molecular target: T2, short pore loop TRPM3α isoforms (α2–α6) (Mus musculus, UniProt J9SQF3); test: Whole-cell patch clamp, HEK293T cells expressing short pore loop TRPM3α isoforms; format: cell-based; conditions: PS 40 μM, Clt 10 μM; ±80 mV
T2 sequence (J9SQF3 852-1200 limits assumed): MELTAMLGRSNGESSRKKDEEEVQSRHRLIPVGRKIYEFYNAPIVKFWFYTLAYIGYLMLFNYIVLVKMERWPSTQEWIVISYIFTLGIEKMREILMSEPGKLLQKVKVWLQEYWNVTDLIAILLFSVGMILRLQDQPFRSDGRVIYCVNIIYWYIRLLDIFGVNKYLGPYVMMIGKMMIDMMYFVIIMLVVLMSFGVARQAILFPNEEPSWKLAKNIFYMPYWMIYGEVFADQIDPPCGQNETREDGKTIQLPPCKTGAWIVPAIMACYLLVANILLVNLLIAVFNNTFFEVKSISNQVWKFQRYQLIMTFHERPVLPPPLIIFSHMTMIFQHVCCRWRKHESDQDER

[16] = molecular target: TRPM3α1 Δ6a (Mus musculus, UniProt J9SQF3, DEL1065-1070); test: Whole-cell patch clamp, deletion mutant TRPM3α1 Δ6a; format: cell-based; conditions: PS 40 μM, n=4
[17] = molecular target: TRPM3α2 +3 (Mus musculus, UniProt J9SQF3, INS1087AAA); test: Whole-cell patch clamp, insertion mutant TRPM3α2 +3; format: cell-based; conditions: PS 40 μM, n=5
[18] = molecular target: TRPM3α1 and TRPM3α2 co-expressed (Mus musculus, UniProt J9SQF3); test: Calcium microfluorimetry, HEK293 cells co-transfected with TRPM3α1 and TRPM3α2; format: cell-based; conditions: PS 40 μM, Clt 10 μM; TRPM3α2 cDNA 0.5 μg with TRPM3α1 cDNA 0, 1.5 and 3 μg
[19] = molecular target: TRPM3α2 +4 (Mus musculus, UniProt J9SQF3, INS1087AAAA); test: Whole-cell patch clamp, insertion mutant TRPM3α2 +4; format: cell-based; conditions: PS 40 μM, n=6

SMILES: COC(=O)C1=C(C)NC(C)=C(C(=O)OC)C1c1ccccc1[N+](=O)[O-] [nifedipine, Nifedipine]
intracellular calcium response [6]: did not induce any detectable calcium rise
calcium signal at high agonist concentrations [6]: did not induce any detectable calcium signal
whole-cell current increase ([4]; PS 40 μM): without effect
intracellular calcium response [7]: robust calcium responses

SMILES: O=C(O)Cc1ccccc1Nc1c(Cl)cccc1Cl [diclofenac, Diclofenac]
block of clotrimazole-activated currents [1]: only a partial block
block of CIM0216-induced currents ([2]; CIM0216 1 μM, ±80 mV): full block
block of clotrimazole-evoked currents [3]: ineffective
block of pregnenolone sulphate-induced currents [3]: fully block
block of CIM0216-induced currents [4]: full block
block of clotrimazole-induced currents [4]: only partially blocked
block of clotrimazole-activated currents ([5]; Clt 10 μM): only a partial block

SMILES: Cc1cc(NC(=O)C(c2ccccc2)N2CCCc3ccccc32)no1 (stereo not drawn) [CIM0216]
intracellular calcium response [6]: sizable increases in intracellular calcium
whole-cell current increase ([2]; CIM0216 1 μM, ±80 mV): robust increase in both inward and outward currents
EC50 ([4]; read-out: EC50 of current activation, CIM0216, outwardly rectifying currents): 0.57 ± 0.05 µM

SMILES: Clc1ccccc1C(c1ccccc1)(c1ccccc1)n1ccnc1 [clotrimazole, Clotrimazole]
Clt +80 mV ΔI density ([8]; Clt 10 μM, +80 mV): 149.2 ± 21.2 pA/pF
Clt −80 mV ΔI density ([8]; Clt 10 μM, −80 mV): −122.8 ± 13.9 pA/pF
Clt +80 mV ΔI density ([9]; Clt 10 μM, +80 mV): 430.6 ± 74.8 pA/pF
Clt −80 mV ΔI density ([9]; Clt 10 μM, −80 mV): −355.3 ± 55.5 pA/pF
Clt +80 mV ΔI density ([10]; Clt 10 μM, +80 mV): 242.5 ± 17.2 pA/pF
Clt −80 mV ΔI density ([10]; Clt 10 μM, −80 mV): −225.3 ± 13.8 pA/pF
Clt +80 mV ΔI density ([5]; Clt 10 μM, +80 mV, n=5): 269.2 ± 55.2 pA/pF
Clt −80 mV ΔI density ([5]; Clt 10 μM, −80 mV, n=5): −259.7 ± 53.1 pA/pF

Now from value to compound, other results behind:

block of clotrimazole-activated currents [1]: only a partial block
block of CIM0216-induced currents ([2]; CIM0216 1 μM, ±80 mV): full block
block of clotrimazole-evoked currents [3]: ineffective
block of pregnenolone sulphate-induced currents [3]: fully block
block of CIM0216-induced currents [4]: full block
block of clotrimazole-induced currents [4]: only partially blocked
SMILES: CCC1(c2ccccc2)C(=O)NCNC1=O [primidone, Primidone]
block of clotrimazole-activated currents ([5]; Clt 10 μM): only a partial block

PS +80 mV ΔI density ([11]; +80 mV): 1.2 ± 0.6 pA/pF
PS −80 mV ΔI density ([11]; −80 mV): −0.1 ± 0.1 pA/pF
PS +80 mV ΔI density ([12]; +80 mV): −0.4 ± 0.6 pA/pF
PS −80 mV ΔI density ([12]; −80 mV): −0.1 ± 0.3 pA/pF
PS +80 mV ΔI density ([13]; +80 mV): 35.6 ± 13.9 pA/pF
PS −80 mV ΔI density ([13]; −80 mV): −3.8 ± 1.7 pA/pF
PS +80 mV ΔI density ([1]; PS 40 μM, +80 mV, n=5): 0.3 ± 0.1 pA/pF
PS −80 mV ΔI density ([1]; PS 40 μM, −80 mV, n=5): −0.2 ± 0.02 pA/pF
PS +80 mV ΔI density ([2]; PS 40 μM, +80 mV, n=11): 38.1 ± 12.9 pA/pF
PS −80 mV ΔI density ([2]; PS 40 μM, −80 mV, n=11): −1.9 ± 0.5 pA/pF
PS +80 mV ΔI density ([14]; +80 mV): 1.2 ± 0.6 pA/pF
PS −80 mV ΔI density ([14]; −80 mV): −0.1 ± 0.2 pA/pF
whole-cell current increase [15]: robust current increases
PS +80 mV ΔI density ([3]; PS 40 μM, +80 mV, n=4): 45.2 ± 18.6 pA/pF
PS −80 mV ΔI density ([3]; PS 40 μM, −80 mV, n=4): −2.2 ± 0.6 pA/pF
inhibition of clotrimazole-activated currents by co-application ([4]; PS 40 μM on Clt 10 μM currents, at +80 mV): 10.5 ± 5.1%
PS +80 mV ΔI density ([4]; PS 40 μM, +80 mV, n=5): −1.0 ± 0.85 pA/pF
PS −80 mV ΔI density ([4]; PS 40 μM, −80 mV, n=5): 0.2 ± 0.1 pA/pF
PS +80 mV ΔI density ([16]; +80 mV): 0.25 ± 0.2 pA/pF
PS −80 mV ΔI density ([16]; −80 mV): −0.05 ± 0.3 pA/pF
PS +80 mV ΔI density ([17]; +80 mV): 7.8 ± 2.0 pA/pF
PS −80 mV ΔI density ([17]; −80 mV): −1.3 ± 0.4 pA/pF
calcium increase in co-expressing cells versus TRPM3α2 alone [18]: significantly reduced
PS +80 mV ΔI density ([19]; +80 mV): 1.1 ± 0.4 pA/pF
PS −80 mV ΔI density ([19]; −80 mV): −0.3 ± 0.2 pA/pF
SMILES: CC(=O)[C@H]1CC[C@H]2[C@@H]3CC=C4C[C@@H](OS(=O)(=O)[O-])CC[C@]4(C)[C@H]3CC[C@]12C.[Na+] [pregnenolone sulphate, Pregnenolone sulphate sodium salt]
intracellular calcium response [6]: did not induce any detectable calcium rise
calcium signal at high agonist concentrations [6]: did not induce any detectable calcium signal
PS +80 mV ΔI density ([8]; PS 40 μM, +80 mV): −0.5 ± 0.4 pA/pF
PS −80 mV ΔI density ([8]; PS 40 μM, −80 mV): 0.1 ± 0.04 pA/pF
PS +80 mV ΔI density ([9]; PS 40 μM, +80 mV): 0.01 ± 0.2 pA/pF
PS −80 mV ΔI density ([9]; PS 40 μM, −80 mV): 0.3 ± 0.3 pA/pF
whole-cell current increase ([4]; PS 40 μM): did not evoke any increase in current amplitude
intracellular calcium response [7]: robust calcium responses
PS +80 mV ΔI density ([10]; PS 40 μM, +80 mV): −0.1 ± 0.1 pA/pF
PS −80 mV ΔI density ([10]; PS 40 μM, −80 mV): 0.2 ± 0.1 pA/pF
PS +80 mV ΔI density ([5]; PS 40 μM, +80 mV, n=5): 0.04 ± 0.3 pA/pF
PS −80 mV ΔI density ([5]; PS 40 μM, −80 mV, n=5): 0.01 ± 0.04 pA/pF
